{"source": "ChEMBL document CHEMBL4673340", "about": "(J Med Chem, 2020)", "key": {"SK-BR-3": {"tested_on": "SK-BR-3", "experiment": "Antiproliferation activity against human SK-BR-3 cells incubated for 7 days by CellTiter-Glo luminescent cell viability assay", "type": "functional, cell-based", "conditions": "SK-BR-3, 168 h", "summary_of_the_method": "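Seeding density is set per line for log growth over 7 days. Cells attach 16 h, then are treated in duplicate with a 10-point dilution series for 7 days. CellTiter-Glo luminescence (ATP) is read, and viability is expressed relative to mock-treated control. EC50 is the mean of three independent experiments run in triplicate.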"}, "[1]": {"experiment": "Tmax in ICR mouse at 10 mg/kg, po by LC-MS/MS analysis", "type": "ADME, organism-based", "conditions": "in vivo", "summary_of_the_method": "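Three ICR mice per arm. iv dose 1 mg/kg in 5% DMA in water; oral dose 10 mg/kg in 0.5% MC. Plasma was processed by protein precipitation, diluted with water and quantified by LC-MS/MS (C18 column, acetonitrile/0.1% formic acid gradient). Values are means of three animals.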"}, "[2]": {"experiment": "Cmax in Beagle dog at 2 mg/kg, po by LC-MS/MS analysis", "type": "ADME, organism-based, Canis lupus familiaris", "set-up": "route oral, dose 2 mg/kg", "conditions": "in vivo", "summary_of_the_method": "(§1)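 Three Beagle dogs; iv dose 1 mg/kg in 25% DMA in water; oral dose 2 mg/kg in 0.5% CMC-Na. Plasma drug concentrations are measured by LC–MS/MS. Values are the mean of three dogs.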"}, "[3]": {"experiment": "Clearance in dog liver microsomes", "type": "ADME, Canis lupus familiaris, Microsome", "conditions": "read-out: CLH"}, "[4]": {"experiment": "Cmax in ICR mouse at 10 mg/kg, po by LC-MS/MS analysis", "type": "ADME, organism-based", "set-up": "route oral, dose 10 mg/kg", "conditions": "in vivo", "summary_of_the_method": "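Male/female unspecified ICR mice, n=3 per route. Intravenous 1 mg/kg in 5% DMA in water; oral 10 mg/kg in 0.5% MC. Plasma is processed by protein precipitation and analysed by LC–MS/MS using an acetonitrile/0.1% formic acid gradient. Values are means of the three animals.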"}, "NCI-H209": {"tested_on": "NCI-H209", "experiment": "Potentiation of TMZ-induced antitumor activity against human NCI-H209 cells xenografted in BALB/c nude mouse assessed as inhibition of tumor growth at […], po BID for 28 days and co-treated with 50 mg/kg, po QD TMZ for 5 consecutive days at start of study and again 14 days later", "type": "functional, organism-based", "conditions": "time 28.0 day"}, "[5]": {"experiment": "AUC ( 0 to infinity) in Sprague-Dawley rat at 5 mg/kg, po by LC-MS/MS analysis", "conditions": "in vivo"}, "[6]": {"experiment": "Toxicity in BALB/c nude mouse xenografted with human MDA-MB-436 cells assessed as induction of body weight loss at 1.6 to […], po BID for 28 days followed by treatment was interruption and monitored for additional 2 months", "type": "organism-based", "conditions": "in vivo, dose 1.6-3.1 mg/kg, time 28 day"}, "[7]": {"experiment": "Drug level in C57BL/6 mouse plasma at 10 mg/kg, po after 1 hrs", "type": "ADME, organism-based", "summary_of_the_method": "(§2)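 C57BL/6 mice (n=3) dosed orally at 10 mg/kg in 0.5% MC. Plasma and brain are sampled at 1, 2 and 4 h. Brain is homogenized in 3 volumes of saline, then acetonitrile protein precipitation; plasma is likewise precipitated. Both are analysed by LC–MS/MS and reported as means.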"}, "MDA-MB-436": {"tested_on": "MDA-MB-436", "experiment": "Antitumor activity against human MDA-MB-436 cells xenografted in BALB/c nude mouse assessed as inhibition of tumor growth at 1.6 to […], po BID for 28 days followed by treatment was interruption and monitored for additional 2 months", "type": "functional, organism-based", "conditions": "dose lower […], dose upper […], time 28.0 day"}, "[8]": {"experiment": "Drug level in C57BL/6 mouse plasma at 10 mg/kg, po after 4 hrs", "type": "ADME, organism-based", "summary_of_the_method": "as §2"}, "[9]": {"experiment": "Half life in Beagle dog at 2 mg/kg, po by LC-MS/MS analysis", "type": "ADME, organism-based, Canis lupus familiaris", "conditions": "in vivo", "summary_of_the_method": "as §1"}, "[10]": {"molecular_target": "Solute carrier family 22 member 2, OCT2 (Homo sapiens) (UniProt O15244)", "sequence (O15244 whole entry, looked up)": "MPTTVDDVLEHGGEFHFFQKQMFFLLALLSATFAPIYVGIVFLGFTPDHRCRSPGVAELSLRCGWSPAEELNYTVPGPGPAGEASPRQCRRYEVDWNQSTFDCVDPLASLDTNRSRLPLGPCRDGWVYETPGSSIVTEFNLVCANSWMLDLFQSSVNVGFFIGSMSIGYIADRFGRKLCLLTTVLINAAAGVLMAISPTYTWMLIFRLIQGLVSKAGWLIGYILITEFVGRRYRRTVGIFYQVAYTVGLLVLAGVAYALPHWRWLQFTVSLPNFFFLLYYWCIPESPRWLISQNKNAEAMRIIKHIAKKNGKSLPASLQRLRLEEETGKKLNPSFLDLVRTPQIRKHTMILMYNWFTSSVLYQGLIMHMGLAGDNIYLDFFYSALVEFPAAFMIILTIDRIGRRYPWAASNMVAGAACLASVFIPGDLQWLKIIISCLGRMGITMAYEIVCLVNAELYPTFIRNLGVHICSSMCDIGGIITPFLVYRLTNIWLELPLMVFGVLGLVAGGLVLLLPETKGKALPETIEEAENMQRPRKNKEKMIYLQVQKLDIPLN", "experiment": "Inhibition of OCT2 (unknown origin) up to 50 uM", "conditions": "dose microM <=50"}}, "note": "Calls of active or inactive are those of the source. The calls are words filed in the database; no cut-off is given here."}
{"smiles": "C[C@]12CCCN1CC1=NNC(=O)c3cc(F)cc4[nH]c2c1c34", "note": "[PAMIPARIB]", "values": [{"measurement": "EC50", "setting": "SK-BR-3", "result": "> 10", "unit": "µM"}, {"measurement": "Tmax", "setting": "[1]", "result": 0.583, "unit": "h"}, {"measurement": "Cmax", "setting": "[2]", "result": 502, "unit": "ng/mL"}, {"measurement": "microsomal CLint", "setting": "[3]", "result": 9.5, "unit": "µL/min/mg"}, {"measurement": "Cmax", "setting": "[4]", "result": 2710, "unit": "ng/mL"}, {"measurement": "TGI", "setting": "NCI-H209", "result": "Active"}, {"measurement": "AUC(0-inf)", "setting": "[5]", "result": 3470, "unit": "ng·h/mL"}, {"measurement": "Activity", "setting": "[6]", "result": "Non-Toxic"}, {"measurement": "concentration at 1 h", "setting": "[7]", "result": 3530, "unit": "ng/mL"}, {"measurement": "TGI", "setting": "MDA-MB-436", "result": "Dose-dependent effect"}, {"measurement": "concentration at 4 h", "setting": "[8]", "result": 707, "unit": "ng/mL"}, {"measurement": "half-life", "setting": "[9]", "result": 3.62, "unit": "h"}, {"measurement": "inhibition", "setting": "[10]", "result": "inactive"}]}
